Assay results taken from ChEMBL document CHEMBL1126044, “Affinity of human growth hormone-releasing factor (1-29)NH2 analogues for GRF binding sites in rat adenopituitary” (J Med Chem, 1992).

Legend:
Rattus norvegicus = organism: Rattus norvegicus; assay: Residual concentration after 60 min incubation with pituitary homogenates, in the binding assay conditions, by quantitative HPLC method; type: functional
Summary of the method: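 Peptide at 10 µM incubated with rat pituitary homogenate (150 µg protein/100 µL) in binding-assay conditions at 23 °C for 0 and 60 min. Reaction stopped with cold 50 mM phosphate pH 0.8 and centrifugation. Controls without homogenate accounted for adsorption. Remaining peptide measured by C18 HPLC (0.01% TFA/acetonitrile gradient, UV 214 nm) and peak-area integration.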

[1] = target: T1, Growth hormone-releasing hormone receptor (Rattus norvegicus) (UniProt Q02644); assay: Relative affinity compared to hGRF(1-29)NH2; type: functional
T1 sequence (whole entry): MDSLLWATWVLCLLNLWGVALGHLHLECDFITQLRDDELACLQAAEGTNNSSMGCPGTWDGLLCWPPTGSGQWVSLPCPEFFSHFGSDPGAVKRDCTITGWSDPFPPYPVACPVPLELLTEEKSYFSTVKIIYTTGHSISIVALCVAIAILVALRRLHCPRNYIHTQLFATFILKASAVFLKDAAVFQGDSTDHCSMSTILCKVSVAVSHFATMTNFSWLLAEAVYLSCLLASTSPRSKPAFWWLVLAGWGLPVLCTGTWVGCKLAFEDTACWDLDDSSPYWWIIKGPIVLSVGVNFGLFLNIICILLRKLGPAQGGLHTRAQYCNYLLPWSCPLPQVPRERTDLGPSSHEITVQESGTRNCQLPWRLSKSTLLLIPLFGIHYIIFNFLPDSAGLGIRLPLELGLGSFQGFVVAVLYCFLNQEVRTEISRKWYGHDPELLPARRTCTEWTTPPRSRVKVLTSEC
Summary of the method: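 Radioligand competition in rat anterior pituitary homogenate using [125I-Tyr10]hGRF(1-44)NH2 at 35–50 pM and peptides at 0–1000 nM, 60 min at 23 °C. Relative affinity is the binding IC50 expressed as a percentage relative to hGRF(1-29)NH2.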

[2] = target: T2, Growth hormone-releasing hormone receptor (Rattus norvegicus, UniProt Q02644); assay: Compound was tested to Inhibit [125I]GRF in rat adenopituitary homogenates
T2 sequence (Q02644 whole entry): T1 sequence (whole entry)
Summary of the method: (§1)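 Anterior pituitaries from 2-month-old male Sprague-Dawley rats homogenized in ice-cold 50 mM Tris-HCl pH 7.4 with 5 mM MgCl2, 5 mM EDTA. Homogenate (70–75 µg protein) incubated with 35–50 pM [125I-Tyr10]hGRF(1-44)NH2 and peptide at 0–1000 nM in Tris-HCl buffer pH 7.4 with 5 mM EDTA, 5 mM MgCl2, 0.42% BSA, 60 min at 23 °C. Nonspecific binding defined with 2.4 µM rGRF(1-29)NH2. Bound fraction separated by centrifugation and gamma-counted. IC50 fitted with LIGAND. Mean ± SEM of three experiments, each in duplicate or triplicate.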

[3] = target: T2, Growth hormone-releasing hormone receptor; assay: Compound was tested to Inhibit [125I]-Growth hormone-releasing factor in rat adenopituitary homogenates; summary of the method: as §1

A Residual peptide remaining after 60 min (Rattus norvegicus) of 100% and an Activity [1] of 13% were found for H-ADAIFTSSYRRILGQLYARKLLHEIMNR-NH2 in this work.

H-YADAIFTNSYRKQLSARKLLQDIMSR-NH2 was tested, and the IC50 [2] was > 1000 nM.

A Residual peptide remaining after 60 min (Rattus norvegicus) of 93%, an Activity [1] of 1.8% and an IC50 [3] of 311 nM were found for H-DAIFTNSYRKVLAQLSARKLLQDIMSR-NH2 in this work.

A Residual peptide remaining after 60 min (Rattus norvegicus) of 100%, an Activity [1] of 26% and an IC50 [3] of 21.6 nM were found for `CC[C@H](C)[C@H](NC(=O)[C@H](C)NC(=O)[C@H](CC(=O)O)NC(=O)[C@H](C)NC(=O)[C@H](Cc1ccc(O)cc1)NC(=O)CCCCCCCN)C(=O)N[C@@H](Cc1ccccc1)C(=O)N[C@H](C(=O)N[C@@H](CC(N)=O)C(=O)N[C@@H](CO)C(=O)N[C@@H](Cc1ccc(O)cc1)C(=O)N[C@@H](CCCN=C(N)N)C(=O)N[C@@H](CCCCN)C(=O)N[C@H](C(=O)N[C@@H](CC(C)C)C(=O)NCC(=O)N[C@@H](CCC(N)=O)C(=O)N[C@@H](CC(C)C)C(=O)N[C@@H](CO)C(=O)N[C@@H](C)C(=O)N[C@@H](CCCN=C(N)N)C(=O)N[C@@H](CCCCN)C(=O)N[C@@H](CC(C)C)C(=O)N[C@@H](CC(C)C)C(=O)N[C@@H](CCC(N)=O)C(=O)N[C@@H](CC(=O)O)C(=O)N[C@H](C(=O)N[C@@H](CCSC)C(=O)N[C@@H](CO)C(=O)N[C@@H](CCCN=C(N)N)C(N)=O)[C@@H](C)CC)C(C)C)[C@@H](C)O` in this work.

An Activity [1] of 28% and an IC50 [3] of 20.2 nM were found for H-YADAIFTNSYRKVLGQLSARKLLQDIMS-NH2 in this work.

For H-YADAIFTNSYRKVLGLSARKLLQDIMSR-NH2, the IC50 [2] was > 1000 nM.

An Activity [1] of 57% and an IC50 [3] of 9.8 nM were found for H-HADAIFTSSYRRILGQLYARKLLHEIMNR-NH2 in this work.

A Residual peptide remaining after 60 min (Rattus norvegicus) of 85% and an Activity [1] of 12% were found for H-YADAIFTNSYRKVLGQLSARKLLDIMSR-NH2 in this work.

An Activity [1] of 85% was found for `CC[C@H](C)[C@H](NC(=O)[C@H](C)NC(=O)[C@H](CC(=O)O)NC(=O)[C@H](C)NC(=O)[C@H](Cc1ccc(O)cc1)NC(=O)CCCCCN)C(=O)N[C@@H](Cc1ccccc1)C(=O)N[C@H](C(=O)N[C@@H](CC(N)=O)C(=O)N[C@@H](CO)C(=O)N[C@@H](Cc1ccc(O)cc1)C(=O)N[C@@H](CCCN=C(N)N)C(=O)N[C@@H](CCCCN)C(=O)N[C@H](C(=O)N[C@@H](CC(C)C)C(=O)NCC(=O)N[C@@H](CCC(N)=O)C(=O)N[C@@H](CC(C)C)C(=O)N[C@@H](CO)C(=O)N[C@@H](C)C(=O)N[C@@H](CCCN=C(N)N)C(=O)N[C@@H](CCCCN)C(=O)N[C@@H](CC(C)C)C(=O)N[C@@H](CC(C)C)C(=O)N[C@@H](CCC(N)=O)C(=O)N[C@@H](CC(=O)O)C(=O)N[C@H](C(=O)N[C@@H](CCSC)C(=O)N[C@@H](CO)C(=O)N[C@@H](CCCN=C(N)N)C(N)=O)[C@@H](C)CC)C(C)C)[C@@H](C)O` in this work.

With H-YADAIFTNSYRKLGQLSARKLLQDIMSR-NH2 the Residual peptide remaining after 60 min (Rattus norvegicus) was 89% and the IC50 [3] was > 1000 nM.

With H-YADAIFTNSYRKGQLSARKLLQDIMSR-NH2 the IC50 [2] was > 1000 nM.

A Residual peptide remaining after 60 min (Rattus norvegicus) of 85% and an Activity [1] of 32% were found for `CC[C@H](C)[C@H](NC(=O)[C@H](C)NC(=O)[C@H](CC(=O)O)NC(=O)[C@H](C)NC(=O)[C@H](Cc1ccc(O)cc1)NC(C)=O)C(=O)N[C@@H](Cc1ccccc1)C(=O)N[C@H](C(=O)N[C@@H](CC(N)=O)C(=O)N[C@@H](CO)C(=O)N[C@@H](Cc1ccc(O)cc1)C(=O)N[C@@H](CCCN=C(N)N)C(=O)N[C@@H](CCCCN)C(=O)N[C@H](C(=O)N[C@@H](CC(C)C)C(=O)NCC(=O)N[C@@H](CCC(N)=O)C(=O)N[C@@H](CC(C)C)C(=O)N[C@@H](CO)C(=O)N[C@@H](C)C(=O)N[C@@H](CCCN=C(N)N)C(=O)N[C@@H](CCCCN)C(=O)N[C@@H](CC(C)C)C(=O)N[C@@H](CC(C)C)C(=O)N[C@@H](CCC(N)=O)C(=O)N[C@@H](CC(=O)O)C(=O)N[C@H](C(=O)N[C@@H](CCSC)C(=O)N[C@@H](CO)C(=O)N[C@@H](CCCN=C(N)N)C(N)=O)[C@@H](C)CC)C(C)C)[C@@H](C)O` in this work.

A Residual peptide remaining after 60 min (Rattus norvegicus) of 100% and an Activity [1] of 5.9% were found for H-YADAIFTSYRKVLGQLSARKLLQDIMSR-NH2 in this work.

An Activity [1] of 41% was found for `CC[C@H](C)[C@H](NC(=O)[C@H](C)NC(=O)[C@H](CC(=O)O)NC(=O)[C@H](C)NC(=O)[C@H](Cc1ccc(O)cc1)NC(=O)CCCN)C(=O)N[C@@H](Cc1ccccc1)C(=O)N[C@H](C(=O)N[C@@H](CC(N)=O)C(=O)N[C@@H](CO)C(=O)N[C@@H](Cc1ccc(O)cc1)C(=O)N[C@@H](CCCN=C(N)N)C(=O)N[C@@H](CCCCN)C(=O)N[C@H](C(=O)N[C@@H](CC(C)C)C(=O)NCC(=O)N[C@@H](CCC(N)=O)C(=O)N[C@@H](CC(C)C)C(=O)N[C@@H](CO)C(=O)N[C@@H](C)C(=O)N[C@@H](CCCN=C(N)N)C(=O)N[C@@H](CCCCN)C(=O)N[C@@H](CC(C)C)C(=O)N[C@@H](CC(C)C)C(=O)N[C@@H](CCC(N)=O)C(=O)N[C@@H](CC(=O)O)C(=O)N[C@H](C(=O)N[C@@H](CCSC)C(=O)N[C@@H](CO)C(=O)N[C@@H](CCCN=C(N)N)C(N)=O)[C@@H](C)CC)C(C)C)[C@@H](C)O` in this work.

A Residual peptide remaining after 60 min (Rattus norvegicus) of 88% and an IC50 [3] of 1000 nM were found for H-YADAIFTNSYRKVLQLSARKLLQDIMSR-NH2 in this work.

A Residual peptide remaining after 60 min (Rattus norvegicus) of 100% and an Activity [1] of 78% were found for H-YADAIFTNSYRKVLGQLSARKLLQDIMR-NH2 in this work.

An Activity [1] of 62% was found for H-YADAIFTNSYRKVLGQLSARKLLQDISR-NH2 in this work.

A Residual peptide remaining after 60 min (Rattus norvegicus) of 92%, an Activity [1] of 0.7% and an IC50 [3] of 836 nM were found for H-YADAIFTNSYRVLGQLSARKLLQDIMSR-NH2 in this work.

In the case of H-YADAIFTNSYRKVLGLLQDIMSR-NH2, the IC50 [2] is reported as > 1000 nM.

An Activity [1] of 30% and an IC50 [3] of 20.3 nM were found for H-YADAIFTNSYRKVLGQLSARKLLQDMSR-NH2 in this work.

A Residual peptide remaining after 60 min (Rattus norvegicus) of 94% and an Activity [1] of 4.6% were found for H-YADAIFTNSYRKVLGQLSARKLLQDIR-NH2 in this work.

An Activity [1] of 1.5% was found for H-ADAIFTNSYRKVLAQLSARKLLQDIMSR-NH2 in this work.

An Activity [1] of 0.6% and an IC50 [2] of 1000 nM were found for H-YADAIFTNSYRKVLGQLSLLQDIMSR-NH2 in this work.

A Residual peptide remaining after 60 min (Rattus norvegicus) of 81% and an Activity [1] of 100% were found for `CC[C@H](C)[C@H](NC(=O)[C@H](C)NC(=O)[C@H](CC(=O)O)NC(=O)[C@H](C)NC(=O)[C@@H](N)Cc1ccc(O)cc1)C(=O)N[C@@H](Cc1ccccc1)C(=O)N[C@H](C(=O)N[C@@H](CC(N)=O)C(=O)N[C@@H](CO)C(=O)N[C@@H](Cc1ccc(O)cc1)C(=O)N[C@@H](CCCN=C(N)N)C(=O)N[C@@H](CCCCN)C(=O)N[C@H](C(=O)N[C@@H](CC(C)C)C(=O)NCC(=O)N[C@@H](CCC(N)=O)C(=O)N[C@@H](CC(C)C)C(=O)N[C@@H](CO)C(=O)N[C@@H](C)C(=O)N[C@@H](CCCN=C(N)N)C(=O)N[C@@H](CCCCN)C(=O)N[C@@H](CC(C)C)C(=O)N[C@@H](CC(C)C)C(=O)N[C@@H](CCC(N)=O)C(=O)N[C@@H](CC(=O)O)C(=O)N[C@H](C(=O)N[C@@H](CCSC)C(=O)N[C@@H](CO)C(=O)N[C@@H](CCCN=C(N)N)C(N)=O)[C@@H](C)CC)C(C)C)[C@@H](C)O` in this work.
